Here are results for 15 compounds from ChEMBL document CHEMBL1133754, “Synthesis and antiviral evaluation of halogenated beta-D- and -L-erythrofuranosylbenzimidazoles” (J Med Chem, 2000).

Test [1] concerns Human betaherpesvirus 5. As to the kind of experiment: Compound was tested for antiviral activity against HCMV in DNA hybridization assay. The format is functional, organism-based. In outline: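 HCMV replication measured by DNA hybridization; IC50 from linear regression of percent inhibition against log drug concentration.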
For test [2], the system named is Human betaherpesvirus 5. In words: Compound was tested for antiviral activity against HCMV in viral cytopathic effect (CPE) assay. The format is functional, organism-based. Summed up: (§1)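 HCMV viral cytopathic effect scored microscopically as visible virus effects on cells; IC50 derived by linear regression of percent inhibition vs log drug concentration.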
Test [3] deals with Human alphaherpesvirus 1. In words: Compound was tested for antiviral activity against HSV-1 assayed by ELISA in quadruplicate wells. The test is classed as functional, organism-based. Summed up:
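HSV-1 replication measured by ELISA in quadruplicate wells; IC50 from linear regression of percent inhibition against log drug concentration.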

Test [4] relates to HFF. As to the kind of experiment: Compound was tested for visual cytotoxicity on HFF cells unaffected by HCMV at the time of plaque enumeration. The format is functional, cell-based. Particulars: Homo sapiens. Summed up: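 Stationary HFF cells not affected by virus in plaque assay plates inspected microscopically for cytotoxicity at time of plaque enumeration; IC50 by regression of percent inhibition vs log concentration.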

Test [5] can be described thus: Compound was tested for antiviral activity against Towne strain of HCMV in a yield reduction assay using HFF cells. The format is functional. Conditions: Homo sapiens. Summed up: (§2)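 HCMV Towne yield reduction in HFF cells, MOI 0.5; progeny titred by end-point dilution and plaque enumeration; IC50 from linear regression of percent inhibition against log drug concentration.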

The test system of test [6] is HFF. As to the kind of experiment: Compound was tested for antiviral activity against Towne strain of HCMV in a plaque reduction assay using HFF cells. The test is classed as functional, cell-based. Particulars: Homo sapiens. (In general: Plaques are areas of infected cells; plaque reduction assays count them against a control.)
Test [7] in a line: (§3) Compound was tested for inhibition of KB cell growth in quadruplicate assay. The format is functional, cell-based. Conditions: Homo sapiens. In outline:
(§4)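 KB cell proliferation over two control population doublings; crystal violet staining with spectrophotometric quantification of eluted dye; quadruplicate assays; IC50 by linear regression of percent inhibition vs log concentration.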

The subject of test [8] is HFF. As to the kind of experiment: Compound was tested for antiviral activity against AD169 strain of HCMV in a plaque reduction assay using HFF cells. The format is functional, cell-based. Particulars: Homo sapiens.
The subject of test [9] is HFF. In words: Compound was tested for antiviral activity against wild-type AD169 virus of HCMV in plaque reduction assay using HFF cells. The test is classed as functional, cell-based. Particulars: Homo sapiens.
Test [10] relates to HFF. As to the kind of experiment: Compound was tested for antiviral activity against wild-type Towne virus of HCMV in plaque reduction assay using HFF cells. The format is functional, cell-based. Conditions: Homo sapiens.
In test [11] the test system is HFF. In words: Compound was tested for antiviral activity against wild-type Towne virus of HCMV in yield reduction assay using HFF cells. The format is functional, cell-based. Conditions: Homo sapiens. Summed up:
as §2

The subject of test [12] is HFF. As to the kind of experiment: Compound was tested for antiviral activity against C-4 Towne virus of HCMV in plaque reduction assay using HFF cells. The test is classed as functional, cell-based. Particulars: Homo sapiens.
Test [13] has as its system HFF. As to the kind of experiment: Compound was tested for antiviral activity against C-4 Towne virus of HCMV in yield reduction assay using HFF cells. The test is classed as functional, cell-based. Conditions: Homo sapiens.
For test [14], the system named is KB. The test is described as §3. Conditions: Homo sapiens. The format is functional, cell-based. Summed up:
as §4

Test [15] deals with HFF. As to the kind of experiment: Compound was tested for antiviral activity against 2916 strain of HCMV in plaque reduction assay using HFF cells. Particulars: Homo sapiens. The test is classed as functional, cell-based.
The nature of test [16]: Compound was tested for inhibition of MOLT 4 cells. The test is classed as functional, cell-based, Homo sapiens. Summed up: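 Cytotoxicity in MOLT 4 cells (human T-cell lymphocytic leukemia line). IC50 from linear regression of percent inhibition against log drug concentration; >100 µM means IC50 was not reached at the highest concentration tested.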
Test [17] relates to Human betaherpesvirus 5. As to the kind of experiment: Compound was tested for antiviral activity against HCMV in viral cytopathic effect(CPE) assay. The format is functional, organism-based. Summed up: as §1
The subject of test [18] is HFF. As to the kind of experiment: (§5) Compound was tested for antiviral activity against C-4 Towne strain of HCMV in yield reduction assay using HFF cells. The test is classed as functional. Particulars: Homo sapiens.
In test [19] the test system is HFF. As to the kind of experiment: (§6) Compound was tested for antiviral activity against wild-type Towne strain of HCMV in yield reduction assay using HFF cells. The test is classed as functional. Particulars: Homo sapiens. Summed up: as §2
The test system of test [20] is HFF. As to the kind of experiment: Compound was tested for antiviral activity against 2916 type AD169 virus of HCMV in plaque reduction assay using HFF cells. The test is classed as functional, cell-based. Particulars: Homo sapiens.
Test [21] relates to HFF. In words: (§7) Compound was tested for antiviral activity against wild-type AD169 strain of HCMV in yield reduction assay using HFF cells. The format is functional, cell-based. Particulars: Homo sapiens.
Test [22] deals with HFF. In words: (§8) Compound was tested for antiviral activity against 2916 AD169 strain of HCMV in yield reduction assay using HFF cells. The test is classed as functional, cell-based. Particulars: Homo sapiens.
Test [23] deals with HFF. As to the kind of experiment: Compound was tested for antiviral activity against AD169 strain of HCMV in a plaque assay using HFF cells. The format is functional, cell-based. Particulars: Homo sapiens.
Test [24] has as its system HFF. The description is as §6. The test is classed as functional, cell-based. Particulars: Homo sapiens. In outline:
as §2

The test system of test [25] is HFF. Described as §8. Particulars: Homo sapiens. The format is functional.
The test system of test [26] is HFF. The test is described as §7. The test is classed as functional. Particulars: Homo sapiens.
Test [27] deals with HFF. Described as §5. The test is classed as functional, cell-based. Conditions: Homo sapiens.

In the case of `CC(=O)OC1[C@@H](OC(C)=O)CO[C@H]1n1c(Br)nc2cc(Cl)c(Cl)cc21` (stereo partly drawn), the IC50 – broadly, the point on the concentration scale where inhibition reaches its midpoint – is 210 nM in test [1]; 50 nM in test [2]; greater than 100000 nM in [3]; 59000 nM in [4]; 220 nM in test [6]; 60000 nM in test [7]. For the same compound, in [8], the IC50 stood at 50 nM. In test [5], the 90% effect concentration (IC90) – broadly, the point of the concentration-response curve where the effect stands at 90% – came to 50 nM.
Turning to `CC(=O)OC1[C@@H](OC(C)=O)CO[C@H]1n1c(Cl)nc2cc(Cl)c(Cl)cc21` (stereo partly drawn), the IC50 in test [1] was 330 nM; in test [2], 100 nM; in [3], greater than 100000 nM; in test [4], 41000 nM; in [6] it was 250 nM; in [7], 45000 nM. In [5], this compound gave an IC90 of 100 nM.
Regarding `OC[C@H]1O[C@@H](n2c(Br)nc3cc(Cl)c(Cl)cc32)[C@H](O)[C@@H]1O`, the concentration for half-maximal inhibition (IC50) stood at 340 nM in test [9]; 1700 nM in [10]; 520 nM in test [1]; 300 nM in test [2]; 130000 nM in test [3]; 300 nM in test [11]. Moreover, the concentration for half-maximal inhibition (IC50) in [4] was 118000 nM; in [12], 31000 nM; in test [6], 700 nM; in test [14], greater than 100000 nM; in test [15], 410 nM. The IC90 in test [5] was 200 nM; in test [13], 8000 nM.
For the compound `OC[C@H]1O[C@@H](n2c(Cl)nc3cc(Cl)c(Cl)cc32)[C@H](O)[C@@H]1O`, in test [5], it took 1300 nM to reach the 90% level (IC90). Besides, the IC50 in [6] is 2800 nM; in test [7] it was 210000 nM.
As for `O[C@@H]1COC(n2c(Cl)nc3cc(Cl)c(Cl)cc32)[C@@H]1O` (stereo partly drawn), the IC50 in test [1] is 100 nM; in [2], 100 nM; in [3] it was greater than 100000 nM; in [4], 32000 nM; in test [6], 240 nM; in test [7] it was 60000 nM. Further, in test [5], the 90% effect concentration (IC90) was determined as 120 nM.
Consider `CC(C)Nc1nc2cc(Cl)c(Cl)cc2n1C1OC[C@H](O)[C@@H]1O` (stereo partly drawn), for which the figures for the half-maximal inhibitory concentration (IC50) in test [1], in test [2] and in [16] were 800 nM, 2300 nM and 15000 nM, respectively.
On the same counts, the results for `CC(C)Nc1nc2c(Br)c(Cl)c(Cl)cc2n1C1OC[C@@H](O)[C@H]1O` (stereo partly drawn) are 160 nM, 1000 nM and 13000 nM.
Take `O[C@@H]1COC(n2c(Cc3ccccc3S)nc3cc(Cl)c(Cl)cc32)[C@@H]1O` (stereo partly drawn): the IC50 in test [1] was greater than 10000 nM; in test [2], greater than 10000 nM; in test [3], 65000 nM; in test [4], 32000 nM; in [6], 32000 nM; in test [14], 60000 nM.
On to `CC(C)Nc1nc2cc(Cl)c(Cl)cc2n1C1OC[C@@H](O)[C@H]1O` (stereo partly drawn), for which the IC50 in [1] was 420 nM; in test [17], 800 nM; in test [3], greater than 100000 nM; in [4] it was greater than 100000 nM; in test [6], 7900 nM; in [14], greater than 100000 nM. Moreover, the IC50 in test [8] worked out at 1800 nM; in test [16], 84000 nM. Also, the concentration for an effect of 90% (IC90) was 8500 nM in test [18], 5000 nM in [5] and 6900 nM in [19].
`O[C@@H]1COC(n2c(NC3CC3)nc3cc(Cl)c(Cl)cc32)[C@@H]1O` (stereo partly drawn): the IC50 in [1] is 260 nM; in test [2] it was 600 nM; in test [3] it was greater than 100000 nM; in [4] it was greater than 100000 nM; in test [6], 19000 nM; in test [7], greater than 100000 nM. The compound also returned a 50% inhibitory concentration (IC50) in test [16] of 132000 nM. Also, the IC90 in test [18] came out at 5000 nM; in test [5], 6800 nM; in test [19] it was 10000 nM.
For the compound `O[C@@H]1C(n2c(NC3CC3)nc3cc(Cl)c(Cl)cc32)OC[C@@H]1O` (stereo partly drawn), the 50% inhibitory concentration (IC50) in test [1] is 2000 nM; in test [2], 2300 nM; in test [16], 43000 nM.
Take `O[C@@H]1COC(n2c(Br)nc3cc(Cl)c(Cl)cc32)[C@@H]1O` (stereo partly drawn): the IC50 was 30 nM in test [9]; 230 nM in test [10]; 230 nM in test [1]; 50 nM in test [2]; 50000 nM in test [3]; 32000 nM in test [4]. Besides, the IC50 in test [12] came out at 12000 nM; in [6], 240 nM; in test [20] it was 30 nM; in [14], 50000 nM; in [8] it was 40 nM; in test [16], 47000 nM. Besides, it took 60 nM to reach the 90% level in [5] (IC90).
On to `CC(C)Nc1nc2c(Cl)c(Cl)c(Cl)cc2n1C1OC[C@H](O)[C@@H]1O` (stereo partly drawn), for which the concentration for half-maximal inhibition (IC50) in test [1] was found to be 150 nM; in [2], 800 nM.
For `CC(C)Nc1nc2cc(Cl)c(Cl)cc2n1C1O[C@@H](CO)[C@H](O)[C@@H]1O` (stereo partly drawn), the concentration for half-maximal inhibition (IC50) was 330 nM in test [21]; 100 nM in test [1]; greater than 100000 nM in test [3]; greater than 100000 nM in test [4]; greater than 100000 nM in [22]; 65000 nM in test [7]. In test [23], it took 450 nM to reach half-maximal inhibition (IC50). Moreover, the concentration for an effect of 90% (IC90) amounted to 700 nM in test [18], 600 nM in test [5] and 590 nM in test [19].
As to `Nc1nc2c(ncn2COC(CO)CO)c(=O)[nH]1` [GANCICLOVIR], the IC50 is 4500 nM in [24]; 880 nM in test [1]; 2000 nM in test [17]; greater than 100000 nM in [4]; greater than 100000 nM in test [14]. Besides, the concentration for an effect of 90% (IC90) in test [25] was 3600 nM; in [5], 1600 nM; in test [26] it was 3300 nM; in [27], 4100 nM.
